According to ChEMBL document CHEMBL1137696, “Preparation and in vitro evaluation of benzylsulfanyl benzoxazole derivatives as potential antituberculosis agents” (2009):
Converted amounts (≈) assume the structure as drawn. The source made the active and inactive calls. The rule behind the calls is not given here.

How the values were obtained:
L929 = assay: Growth inhibition of mouse L929 cells; format: functional
Method in brief: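 Antiproliferative assay on adherent L-929 monolayers exposed to 10 concentrations of compound. Cells were fixed with glutaraldehyde, stained with 0.05% methylene blue for 15 min, washed, and the dye eluted with 0.33 N HCl. OD was read at 630 nm, and GI50 is the concentration giving 50% growth inhibition.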

K562 = assay: Growth inhibition of human K562 cells; format: functional
Method in brief: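 K-562 suspension cultures in microplates were exposed to 10 concentrations of compound. Each well was diluted 1:50 in CASYTON and counted with a CASY 1 electronic cell analyzer (150 µm aperture), using the mean of three successive 0.4 mL counts. GI50 is the point where the concentration-response curve of cell counts/mL relative to control crosses the 50% line.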

[1] = test system: Mycobacterium tuberculosis; assay: Antimycobacterial activity against Mycobacterium tuberculosis CNCTC My 331/88 after 21 days by micromethod; format: functional; details: CNCTC My 331/88, 504 h
Method in brief: (§1)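 MIC by micromethod in Šula semisynthetic medium. Compounds added as DMSO solutions at 1000, 500, 250, 125, 62, 32, 16, 8, 4 and 2 µmol/L. Incubated at 37 °C and read at 14 and 21 days. MIC taken as the lowest concentration that inhibited mycobacterial growth, expressed in µmol/L. INH run as standard. Strains from CNCTC.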

Mycobacterium kansasii [2] = assay: Antimycobacterial activity against Mycobacterium kansasii 6509/96 after 21 days by micromethod; format: functional; details: 6509/96, 504 h
Method in brief: (§2)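 Micromethod MIC in Šula semisynthetic medium, with compounds added as DMSO solutions at 1000, 500, 250, 125, 62, 32, 16, 8, 4 and 2 µmol/L. Cultures were incubated at 37 °C, and M. kansasii was read at 7, 14 and 21 days. MIC is the lowest concentration at which mycobacterial growth was inhibited. INH served as standard. Strain 6509/96 was a clinical isolate.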

HeLa = assay: Cytotoxicity against human HeLa cells; format: functional
Method in brief: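 Adherent HeLa monolayers were incubated with 10 concentrations of compound, then glutaraldehyde-fixed and stained with 0.05% methylene blue for 15 min. After gentle washing, the stain was eluted with 0.33 N HCl and absorbance read at 630 nm. CC50 is the concentration causing 50% cytotoxic (lytic) effect.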

[3] = test system: Mycobacterium tuberculosis; assay: Antimycobacterial activity against Mycobacterium tuberculosis CNCTC My 331/88 after 14 days by micromethod; format: functional; details: CNCTC My 331/88, 336 h; method in brief: as §1
Mycobacterium kansasii [4] = assay: Antimycobacterial activity against Mycobacterium kansasii CNCTC My 235/80 after 7 days by micromethod; format: functional; details: CNCTC My 235/80, 168 h; method in brief: as §2
Mycobacterium kansasii [5] = assay: Antimycobacterial activity against Mycobacterium kansasii 6509/96 after 14 days by micromethod; format: functional; details: 6509/96, 336 h; method in brief: as §2
Mycobacterium kansasii [6] = assay: Antimycobacterial activity against Mycobacterium kansasii 6509/96 after 7 days by micromethod; format: functional; details: 6509/96, 168 h; method in brief: as §2
Mycobacterium kansasii [7] = assay: Antimycobacterial activity against Mycobacterium kansasii CNCTC My 235/80 after 14 days by micromethod; format: functional; details: CNCTC My 235/80, 336 h; method in brief: as §2
Mycobacterium kansasii [8] = assay: Antimycobacterial activity against Mycobacterium kansasii CNCTC My 235/80 after 21 days by micromethod; format: functional; details: CNCTC My 235/80, 504 h; method in brief: as §2
Mycobacterium avium [9] = assay: Antimycobacterial activity against Mycobacterium avium CNCTC My 330/88 after 21 days by micromethod; format: functional; details: CNCTC My 330/88, 504 h; method in brief: as §1
Mycobacterium avium [10] = assay: Antimycobacterial activity against Mycobacterium avium CNCTC My 330/88 after 14 days by micromethod; format: functional; details: CNCTC My 330/88, 336 h; method in brief: as §1
Tetranychus urticae [11] = assay: Insecticidal activity against glasshouse red spider mite larvae; format: functional, organism-based
Tetranychus urticae [12] = assay: Insecticidal activity against glasshouse red spider mite egg; format: functional

SMILES | GI50 (L929) [µg/mL] | GI50 (K562) [µg/mL] | MIC [1] [µM] | MIC (Mycobacterium kansasii [2]) [µM] | CC50 (HeLa) [µg/mL] | MIC [3] [µM] | MIC (Mycobacterium kansasii [4]) [µM] | MIC (Mycobacterium kansasii [5]) [µM] | MIC (Mycobacterium kansasii [6]) [µM] | MIC (Mycobacterium kansasii [7]) [µM] | MIC (Mycobacterium kansasii [8]) [µM] | MIC (Mycobacterium avium [9]) [µM] | MIC (Mycobacterium avium [10]) [µM] | Activity (Tetranychus urticae [11]) | Activity (Tetranychus urticae [12])
O=[N+]([O-])c1cc(CSc2nc3ccccc3o2)cc([N+](=O)[O-])c1 | 22.4 (≈ 67.6 µM) | 9.2 (≈ 27.8 µM) | 8 (≈ 2.65 µg/mL) | 8 (≈ 2.65 µg/mL) | > 50 | 8 (≈ 2.65 µg/mL) | 2 (≈ 0.663 µg/mL) | 8 (≈ 2.65 µg/mL) | 4 (≈ 1.33 µg/mL) | 4 (≈ 1.33 µg/mL) | 4 (≈ 1.33 µg/mL) | > 32 | > 16 | – | –
NC(=S)c1ccc(CSc2nc3ccccc3o2)cc1 | 23.8 (≈ 79.2 µM) | 9.4 (≈ 31.3 µM) | 16 (≈ 4.81 µg/mL) | 16 (≈ 4.81 µg/mL) | 23.6 (≈ 78.6 µM) | 8 (≈ 2.4 µg/mL) | 8 (≈ 2.4 µg/mL) | 16 (≈ 4.81 µg/mL) | 8 (≈ 2.4 µg/mL) | 16 (≈ 4.81 µg/mL) | 16 (≈ 4.81 µg/mL) | 32 (≈ 9.61 µg/mL) | 32 (≈ 9.61 µg/mL) | – | –
Clc1ccc(CSc2nc3ccccc3o2)cc1 | – | – | > 500 | 125 (≈ 34.5 µg/mL) | – | 250 (≈ 68.9 µg/mL) | 32 (≈ 8.82 µg/mL) | 62 (≈ 17.1 µg/mL) | 32 (≈ 8.82 µg/mL) | 62 (≈ 17.1 µg/mL) | 125 (≈ 34.5 µg/mL) | 62 (≈ 17.1 µg/mL) | 62 (≈ 17.1 µg/mL) | Active | Active
